According to ChEMBL document CHEMBL3588763, “Styryl-N-phenyl-N'-(2-chloroethyl)ureas and styrylphenylimidazolidin-2-ones as new potent microtubule-disrupting agents using combretastatin A-4 as model” (Eur J Med Chem, 2015):
Calls of active or inactive are those of the source. No cut-off for these calls is given here.

Assays:
HT-29 = assay: Antiproliferative activity against human HT-29 cells assessed as cell growth inhibition after 48 hrs by sulforhodamine B assay; type: functional, cell-based; details: HT-29, 48 h
Summary of the method: (§1)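 NCI-style SRB screen with minor changes. Cells seeded per well in DMEM with 5% FBS: HT-29 4.0 x 10^3, M21 3.0 x 10^3, MCF-7 2.5 x 10^3, HT-1080 2.5 x 10^3. After 24 h, serially diluted drug was added at 50 µM to 1 nM final, DMSO <0.5%, for 48 h. Fixed with cold TCA, stained with SRB, read at 530–568 nm against plates fixed on treatment day. At least two experiments in triplicate, CV <10%.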

M21 [1] = assay: Antiproliferative activity against human M21 cells assessed as cell growth inhibition after 48 hrs by sulforhodamine B assay; type: functional, cell-based; details: M21, 48 h; summary of the method: as §1
MCF7 = assay: Antiproliferative activity against human MCF7 cells assessed as cell growth inhibition after 48 hrs by sulforhodamine B assay; type: functional, cell-based; details: MCF7, 48 h; summary of the method: as §1
[2] = Antiproliferative activity against human HT1080 cells assessed as cell growth inhibition after 48 hrs by sulforhodamine B assay; type: functional, cell-based; details: HT-1080, 48 h
[3] = biological target: T1, Tubulin beta (Homo sapiens) (UniProt P68371+Q9H4B7+Q13509+P04350+Q3ZCM7+P07437+Q13885+Q9BVA1+Q9BUF5+A6NNZ2); assay: Inhibition of N,N-ethylene-bis(iodoacetamide) binding to Tubulin beta colchicines-binding site in human M21 cells assessed as adduct formation at 100000 nM by Western blot analysis; type: cell-based
M21 [4] = assay: Induction of cell cycle arrest in human M21 cells assessed as cells accumulation at subG1 phase at 10 nM after 24 hrs by flow cytometry (reference value: 1.2%); type: functional
M21 [5] = assay: Induction of cell cycle arrest in human M21 cells assessed as cells accumulation at G0/G1 phase at 10 nM after 24 hrs by flow cytometry (reference value: 54.5%); type: functional
M21 [6] = assay: Induction of cell cycle arrest in human M21 cells assessed as cells accumulation at S phase at 10 nM after 24 hrs by flow cytometry (reference value: 22.2%); type: functional
M21 [7] = assay: Induction of cell cycle arrest in human M21 cells assessed as cells accumulation at G2/M phase at 10 nM after 24 hrs by flow cytometry (reference value: 22.1%); type: functional
[8] = biological target: T1, Tubulin beta (Homo sapiens); assay: Inhibition of N,N-ethylene-bis(iodoacetamide) binding to Tubulin beta colchicines-binding site in human M21 cells assessed as adduct formation at 410 nM by Western blot analysis; type: cell-based
[9] = biological target: T1, Tubulin beta (Homo sapiens); assay: Inhibition of N,N-ethylene-bis(iodoacetamide) binding to Tubulin beta colchicines-binding site in human M21 cells assessed as adduct formation at 910 nM by Western blot analysis; type: cell-based
[10] = biological target: T1, Tubulin beta (Homo sapiens); assay: Inhibition of N,N-ethylene-bis(iodoacetamide) binding to Tubulin beta colchicines-binding site in human M21 cells assessed as adduct formation at 2500 nM by Western blot analysis; type: cell-based
M21 [11] = assay: Induction of microtubule depolymerization and cytoskeleton disruption in human M21 cells at 10 nM after 16 hrs by immunofluorescence assay
M21 [12] = assay: Induction of cell cycle arrest in human M21 cells assessed as cells accumulation at subG1 phase at 4100 nM after 24 hrs by flow cytometry (reference value: 1.2%); type: functional
M21 [13] = assay: Induction of cell cycle arrest in human M21 cells assessed as cells accumulation at G0/G1 phase at 4100 nM after 24 hrs by flow cytometry (reference value: 54.5%); type: functional
M21 [14] = assay: Induction of cell cycle arrest in human M21 cells assessed as cells accumulation at S phase at 4100 nM after 24 hrs by flow cytometry (reference value: 22.2%); type: functional
M21 [15] = assay: Induction of cell cycle arrest in human M21 cells assessed as cells accumulation at G2/M phase at 4100 nM after 24 hrs by flow cytometry (reference value: 22.1%); type: functional
M21 [16] = assay: Induction of microtubule depolymerization and cytoskeleton disruption in human M21 cells at 4100 nM after 16 hrs by immunofluorescence assay
[17] = biological target: T1, Tubulin beta (Homo sapiens); assay: Binding affinity to Tubulin beta in human M21 cells assessed as tubulin acylation at 8200 nM after 24 hrs by electrophoretic mobility shift assay

| IC50 (HT-29) | IC50 (MCF7) | SMILES | IC50 (M21 [1]) | IC50 [2] | also measured |
| --- | --- | --- | --- | --- | --- |
| 0.37 µM | 0.54 µM | COc1cc(/C=C/c2ccc(N3CCNC3=O)cc2)cc(OC)c1OC | 0.55 µM | 0.4 µM | inhibition [3]: Active |
| 21 µM | 21 µM | CCNC(=O)Nc1ccc(/C=C\c2cc(OC)c(OC)c(OC)c2)cc1 | 21 µM | 29 µM | – |
| 11 µM | 17 µM | CCNC(=O)Nc1ccc(/C=C\c2cc(C)cc(C)c2)cc1 | 16 µM | 15 µM | – |
| 12 µM | 20 µM | O=C(NCCCl)Nc1ccc(/C=C/c2cccc(Cl)c2)cc1 | > 20 µM | > 20 µM | – |
| 0.0017 µM | 0.0026 µM | COc1cc(/C=C\c2ccc(N3CCNC3=O)cc2)cc(OC)c1OC | 0.0024 µM | 0.0023 µM | Activity (M21 [4]): 5.1%; Activity (M21 [5]): 4.2%; Activity (M21 [6]): 6.1%; Activity (M21 [7]): 84.6%; inhibition [8]: Active; inhibition [9]: Active; inhibition [10]: Active; Activity (M21 [11]): Active |
| 11 µM | 19 µM | Cc1cc(C)cc(/C=C/c2ccc(NC(=O)NCCCl)cc2)c1 | > 20 µM | > 20 µM | – |
| 9.5 µM | 20 µM | COc1cc(/C=C/c2ccc(NC(=O)NCCCl)cc2)cc(OC)c1OC | > 20 µM | > 20 µM | – |
| > 20 µM | 20 µM | CCNC(=O)Nc1ccc(/C=C/c2cc(C)cc(C)c2)cc1 | > 20 µM | > 20 µM | – |
| 0.68 µM | 1.4 µM | COc1cc(/C=C\c2ccc(NC(=O)NCCCl)cc2)cc(OC)c1OC | 0.95 µM | 1.4 µM | Activity (M21 [12]): 4.8%; Activity (M21 [13]): 3.9%; Activity (M21 [14]): 5.8%; Activity (M21 [15]): 85.5%; Activity (M21 [16]): Active; Activity [17]: Active |
| 17 µM | 20 µM | O=C1NCCN1c1ccc(/C=C/c2cccc(Cl)c2)cc1 | 19 µM | > 20 µM | – |
